Six compounds from ChEMBL document CHEMBL4351026, “Antifungal activity, mode of action variability, and subcellular distribution of coumarin-based antifungal azoles” (Eur J Med Chem, 2019) can be followed below.

The subject of test [1] is Candida albicans. Briefly: Antifungal activity against Candida albicans SN152 assessed as zone inhibition at 25 ug incubated for 24 hrs by disk diffusion method. Type of test: functional, organism-based. In short, it runs like this:
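Strains were streaked on YPD agar and grown at 30 °C: 24 h for parental SN152, 48 h for the erg11ΔΔ erg3ΔΔ mutant. Colonies were suspended in PBS and adjusted to OD 0.02 (SN152) or 0.03 (mutant), then spread on Casitone plates. A 6-mm disk loaded with 25 µg compound was placed centrally. Plates were incubated at 30 °C and photographed after 24 h.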
A general note: Agar diffusion results depend on both activity and mobility in agar.

In test [2] the test system is Candida albicans. The test is described as follows: Antifungal activity against ERG11/ERG3 knocked out Candida albicans SN152 assessed as zone of inhibition at 25 ug […] by disk diffusion method. Type of test: functional, organism-based.
For test [3], the system named is Candida albicans. Briefly: Antifungal activity against Candida albicans ATCC 90028 assessed as reduction in fungal cell growth incubated for 24 hrs by MTT based broth double dilution method. The settings on record: ATCC 90028, 24 h. Type of test: functional. In short, it runs like this:
(§1)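 Broth double-dilution in Casitone broth. Starter cultures were grown 24 or 48 h at 37 °C, 5% CO₂, diluted 1:100, and added to serial two-fold dilutions at 64 to 0.007 µg/mL. Final inoculum was 5 x 10^4 to 5 x 10^5 CFU/mL; DMSO was 0.0012–1.3%. Plates were incubated at 37 °C, 5% CO₂, then MTT was added for 2 h. MIC followed CLSI M27-A3. Triplicates, two independent experiments.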

The subject of test [4] is Candida albicans. The test is described as follows: Antifungal activity against Candida albicans P-87 assessed as reduction in fungal cell growth incubated for 24 hrs by MTT based broth double dilution method. Type of test: functional. The settings on record: P-87, 24 h. The essentials: as §1
Test [5] concerns Candida albicans. The test is described as follows: Antifungal activity against Candida albicans SN152 assessed as reduction in fungal cell growth incubated for 24 hrs by MTT based broth double dilution method. Type of test: functional. The settings on record: SN152, 24 h. In short, it runs like this: as §1
Test [6] deals with Nakaseomyces glabratus. Briefly: Antifungal activity against Candida glabrata ATCC 66032 assessed as reduction in fungal cell growth incubated for 24 hrs by MTT based broth double dilution method. Type of test: functional. The settings on record: ATCC 66032, 24 h. In short, it runs like this: as §1
Test [7] relates to Nakaseomyces glabratus. Briefly: Antifungal activity against Candida glabrata ATCC 2001 assessed as reduction in fungal cell growth incubated for 24 hrs by MTT based broth double dilution method. Type of test: functional. The settings on record: ATCC 2001, 24 h. The essentials:
as §1

For test [8], the system named is Nakaseomyces glabratus. The test is described as follows: Antifungal activity against Candida glabrata 192 assessed as reduction in fungal cell growth incubated for 24 hrs by MTT based broth double dilution method. Type of test: functional. The settings on record: Nakaseomyces glabratus, 192, 24 h. The essentials: as §1
For test [9], the system named is Candida parapsilosis. Briefly: Antifungal activity against Candida parapsilosis ATCC 90018 assessed as reduction in fungal cell growth incubated for 24 hrs by MTT based broth double dilution method. Type of test: functional. The settings on record: Lodderomyces parapsilosis, ATCC 90018, 24 h. The essentials: as §1
Test [10] concerns Candida parapsilosis. The test is described as follows: Antifungal activity against Candida parapsilosis ATCC 22019 assessed as reduction in fungal cell growth incubated for 24 hrs by MTT based broth double dilution method. The settings on record: Lodderomyces parapsilosis, ATCC 22019, 24 h. Type of test: functional. In short, it runs like this:
as §1

Test [11] concerns Meyerozyma guilliermondii. Briefly: Antifungal activity against Candida guilliermondii T-47 assessed as reduction in fungal cell growth incubated for 24 hrs by MTT based broth double dilution method. Type of test: functional. The settings on record: T-47, 24 h. In short, it runs like this: as §1
In a further test the test system is Candida dubliniensis. Briefly: Antifungal activity against Candida dubliniensis T-99 assessed as reduction in fungal cell growth incubated for 24 hrs by MTT based broth double dilution method. The settings on record: T-99, 24 h. Type of test: functional. In short, it runs like this: as §1
Test [12] has as its system Candida albicans. The test is described as follows: Antifungal activity against Candida albicans ATCC 90028 assessed as reduction in fungal cell growth incubated for 48 hrs by MTT based broth double dilution method. Type of test: functional. The settings on record: ATCC 90028, 48 h. The essentials: as §1
In test [13] the test system is Candida albicans. Briefly: Antifungal activity against Candida albicans SN152 assessed as reduction in fungal cell growth incubated for 48 hrs by MTT based broth double dilution method. The settings on record: SN152, 48 h. Type of test: functional. The essentials: as §1
Test [14] deals with Nakaseomyces glabratus. The test is described as follows: Antifungal activity against Candida glabrata ATCC 66032 assessed as reduction in fungal cell growth incubated for 48 hrs by MTT based broth double dilution method. The settings on record: ATCC 66032, 48 h. Type of test: functional. The essentials: as §1
Test [15] relates to Nakaseomyces glabratus. Briefly: Antifungal activity against Candida glabrata 192 assessed as reduction in fungal cell growth incubated for 48 hrs by MTT based broth double dilution method. Type of test: functional. The settings on record: Nakaseomyces glabratus, 192, 48 h. In short, it runs like this:
as §1

The target of another test is Cytochrome P450 3A4 (Homo sapiens, UniProt P08684). The test is described as follows: Inhibition of recombinant human CYP3A4 using Luciferin-PPXE as substrate preincubated for 10 mins followed by NADPH addition measured after 15 mins by luminometric method. Type of test: ADME. In short, it runs like this: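 P450-Glo luminescent assay, Luciferin-PPXE substrate. Compound was mixed with membranes containing recombinant human CYP3A4; controls were vehicle with membranes lacking CYP3A4. After 10 min preincubation at 37 °C, NADPH regeneration reagent was added and the mixture kept 15 min at 37 °C. Luciferin detection reagent stopped the reaction; after 20 min at room temperature, luminescence was read. Duplicates.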
Chain of Cytochrome P450 3A4 (P08684 whole entry): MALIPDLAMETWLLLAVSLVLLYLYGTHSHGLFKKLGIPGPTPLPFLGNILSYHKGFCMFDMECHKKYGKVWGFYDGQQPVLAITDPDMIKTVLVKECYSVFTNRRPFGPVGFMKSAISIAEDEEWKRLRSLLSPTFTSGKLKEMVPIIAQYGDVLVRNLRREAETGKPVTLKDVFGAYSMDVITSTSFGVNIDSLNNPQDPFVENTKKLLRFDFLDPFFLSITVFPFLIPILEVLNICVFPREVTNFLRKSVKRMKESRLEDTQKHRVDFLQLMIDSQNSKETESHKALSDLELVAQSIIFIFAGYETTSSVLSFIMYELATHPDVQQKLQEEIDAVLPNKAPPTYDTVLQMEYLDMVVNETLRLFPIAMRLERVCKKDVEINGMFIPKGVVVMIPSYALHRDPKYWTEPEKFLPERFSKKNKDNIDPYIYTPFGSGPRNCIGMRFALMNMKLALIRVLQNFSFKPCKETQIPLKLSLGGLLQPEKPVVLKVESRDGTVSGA

≈ marks a conversion by molar mass, not a printed value. Calls of active or inactive are those of the source. The calls are words filed in the database; no cut-off is given here.

As usually defined, the MIC is the lowest concentration that inhibits growth of the organism. As a reminder, the IC50 is the concentration at which inhibition is half-maximal. Take `CCC(CC)Oc1ccc2cc(C(=O)NCC(O)(Cn3ccnc3)c3ccc(F)cc3F)c(=O)oc2c1` (racemic): the “inhibition zone (IZ)” value with Candida albicans [1] and in the test on Candida albicans [2] was “Active” each time. Besides, the MIC in the test on Candida albicans [3] was determined as 0.03 µg/mL (≈ 0.0586 µM); in the test on Candida albicans [4], 0.015 µg/mL (≈ 0.0293 µM); in the test on Candida albicans [5], 0.03 µg/mL (≈ 0.0586 µM); in the test on Nakaseomyces glabratus [6], 2 µg/mL (≈ 3.91 µM); with Nakaseomyces glabratus [7], 4 µg/mL (≈ 7.82 µM); in the test on Nakaseomyces glabratus [8], 1 µg/mL (≈ 1.95 µM). For the same compound, the MIC in the test with Candida parapsilosis [9] turned out to be 0.125 µg/mL (≈ 0.244 µM); in the test on Candida parapsilosis [10], 0.25 µg/mL (≈ 0.489 µM); in test [11], 0.125 µg/mL (≈ 0.244 µM); in the test on Candida dubliniensis, 0.25 µg/mL (≈ 0.489 µM); with Candida albicans [12], 0.06 µg/mL (≈ 0.117 µM); in the test with Candida albicans [13], 0.06 µg/mL (≈ 0.117 µM). In addition, the MIC in the test with Nakaseomyces glabratus [14] stood at 4 µg/mL (≈ 7.82 µM); in the test on Nakaseomyces glabratus [15], 2 µg/mL (≈ 3.91 µM). For the same compound, the IC50 on Cytochrome P450 3A4 amounted to 332 nM.

`COc1ccc2cc(C(=O)NCC(O)(Cn3cncn3)c3ccc(F)cc3F)c(=O)oc2c1` (racemic): the MIC worked out at 0.25 µg/mL (≈ 0.548 µM) in the test with Candida albicans [3]; 0.125 µg/mL (≈ 0.274 µM) in the test on Candida albicans [4]; 0.5 µg/mL (≈ 1.1 µM) with Candida albicans [5]; 32 µg/mL (≈ 70.1 µM) in the test with Nakaseomyces glabratus [6]; 8 µg/mL (≈ 17.5 µM) in the test on Nakaseomyces glabratus [7]; 4 µg/mL (≈ 8.76 µM) with Nakaseomyces glabratus [8]. Besides, the minimal inhibitory concentration (MIC) in the test with Candida parapsilosis [9] amounted to 0.25 µg/mL (≈ 0.548 µM); in the test with Candida parapsilosis [10], 2 µg/mL (≈ 4.38 µM); in test [11], 1 µg/mL (≈ 2.19 µM); with Candida dubliniensis, 4 µg/mL (≈ 8.76 µM).

`O=C(NCC(O)(Cn1cncn1)c1ccc(F)cc1F)c1cc2ccccc2oc1=O` (racemic): the MIC in the test on Candida albicans [3] was 0.25 µg/mL (≈ 0.586 µM); with Candida albicans [4], 0.125 µg/mL (≈ 0.293 µM); in the test with Candida albicans [5], 0.25 µg/mL (≈ 0.586 µM); in the test with Nakaseomyces glabratus [6], 1 µg/mL (≈ 2.35 µM); with Nakaseomyces glabratus [7], 4 µg/mL (≈ 9.38 µM); with Nakaseomyces glabratus [8] it was 1 µg/mL (≈ 2.35 µM). The minimum inhibitory concentration (MIC) with Candida parapsilosis [9] was determined as 0.25 µg/mL (≈ 0.586 µM); with Candida parapsilosis [10], 2 µg/mL (≈ 4.69 µM); in [11], 1 µg/mL (≈ 2.35 µM); with Candida dubliniensis it was 0.5 µg/mL (≈ 1.17 µM).

Turning to `CCC(C)n1ncn(-c2ccc(N3CCN(c4ccc(OCC5COC(Cn6cncn6)(c6ccc(Cl)cc6Cl)O5)cc4)CC3)cc2)c1=O` (racemic) [ITRACONAZOLE], the minimal inhibitory concentration (MIC) worked out at 0.007 µg/mL (≈ 0.00992 µM) in the test on Candida albicans [3]; 0.007 µg/mL (≈ 0.00992 µM) in the test on Candida albicans [4]; 0.007 µg/mL (≈ 0.00992 µM) with Candida albicans [5]; 1 µg/mL (≈ 1.42 µM) with Nakaseomyces glabratus [6]; 1 µg/mL (≈ 1.42 µM) in the test on Nakaseomyces glabratus [7]; 0.125 µg/mL (≈ 0.177 µM) with Nakaseomyces glabratus [8]. In addition, the MIC in the test with Candida parapsilosis [9] was 0.007 µg/mL (≈ 0.00992 µM); with Candida parapsilosis [10], 0.03 µg/mL (≈ 0.0425 µM); in [11], 0.03 µg/mL (≈ 0.0425 µM); in the test with Candida dubliniensis, 0.06 µg/mL (≈ 0.085 µM); with Candida albicans [12], 0.007 µg/mL (≈ 0.00992 µM); in the test on Candida albicans [13], 0.007 µg/mL (≈ 0.00992 µM). Further, the MIC is greater than 64 µg/mL in the test with Nakaseomyces glabratus [14] and 0.125 µg/mL (≈ 0.177 µM) with Nakaseomyces glabratus [15].

`Clc1ccccc1C(c1ccccc1)(c1ccccc1)n1ccnc1` [CLOTRIMAZOLE]: the MIC is 0.007 µg/mL (≈ 0.0203 µM) in the test on Candida albicans [3]; 0.007 µg/mL (≈ 0.0203 µM) in the test on Candida albicans [4]; 0.007 µg/mL (≈ 0.0203 µM) with Candida albicans [5]; 0.5 µg/mL (≈ 1.45 µM) in the test on Nakaseomyces glabratus [7]; 0.06 µg/mL (≈ 0.174 µM) in the test with Nakaseomyces glabratus [8]; 0.007 µg/mL (≈ 0.0203 µM) with Candida parapsilosis [9]. For the same compound, the MIC was 0.007 µg/mL (≈ 0.0203 µM) with Candida parapsilosis [10]; 0.007 µg/mL (≈ 0.0203 µM) in [11]; 0.007 µg/mL (≈ 0.0203 µM) with Candida dubliniensis; 0.007 µg/mL (≈ 0.0203 µM) in the test on Candida albicans [12]; 0.007 µg/mL (≈ 0.0203 µM) in the test on Candida albicans [13]; 0.25 µg/mL (≈ 0.725 µM) in the test on Nakaseomyces glabratus [15].

Consider `Clc1ccc(COC(Cn2ccnc2)c2ccc(Cl)cc2Cl)c(Cl)c1` (centres undefined) [MICONAZOLE], for which the “inhibition zone (IZ)” value in the test on Candida albicans [1] and with Candida albicans [2] was “Active” each time. The MIC in the test on Candida albicans [3] turned out to be 0.007 µg/mL (≈ 0.0168 µM); in the test with Candida albicans [4] it was 0.007 µg/mL (≈ 0.0168 µM); in the test on Candida albicans [5], 0.007 µg/mL (≈ 0.0168 µM); in the test with Nakaseomyces glabratus [6], 2 µg/mL (≈ 4.81 µM); with Nakaseomyces glabratus [7], 1 µg/mL (≈ 2.4 µM); in the test with Nakaseomyces glabratus [8], 0.06 µg/mL (≈ 0.144 µM). Besides, the MIC in the test on Candida parapsilosis [9] is 0.06 µg/mL (≈ 0.144 µM); in the test with Candida parapsilosis [10], 0.003 µg/mL (≈ 0.00721 µM); in test [11] it was 0.06 µg/mL (≈ 0.144 µM); with Candida dubliniensis, 0.06 µg/mL (≈ 0.144 µM); in the test on Candida albicans [12] it was 0.015 µg/mL (≈ 0.036 µM); in the test with Candida albicans [13], 0.015 µg/mL (≈ 0.036 µM). Moreover, the results for the MIC with Nakaseomyces glabratus [14] and with Nakaseomyces glabratus [15] were 4 µg/mL (≈ 9.61 µM) and 0.125 µg/mL (≈ 0.3 µM), respectively.
